# Data published in ChEMBL document CHEMBL4257590, “Semisynthesis of Platensimycin Derivatives with Antibiotic Activities in Mice via Suzuki-Miyaura Cross-Coupling Reactions” (J Med Chem, 2018).
# Activity calls are given as the source filed them. The rule behind the calls is not given here.
# What was measured:
# [1] = tested on: Staphylococcus aureus; test: Antibacterial activity against methicillin-sensitive Staphylococcus aureus isolate 1 after 16 hrs by agar dilution method; assay type: functional; conditions: isolate 1, 16 h
# Summary of the method: (§1)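 Agar dilution in LB agar with compound (from methanol solutions) at final 0.5–64 μg/ml per plate. Strains grown 16 h at 37 °C, 250 rpm in LB broth, adjusted to OD600 0.25±0.05, diluted 10^4-fold; 2 μl spotted per plate, incubated 16 h at 37 °C. MIC = lowest concentration with no visible colonies; at least two independent experiments. Linezolid and PTM as controls.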
# [2] = tested on: Staphylococcus aureus; test: Antibacterial activity against methicillin-resistant Staphylococcus aureus isolate 4 after 16 hrs by agar dilution method; assay type: functional; conditions: isolate 4, 16 h; summary of the method: as §1
# [3] = tested on: Mus musculus; test: Toxicity in C57BL/6J mouse infected with methicillin-resistant Staphylococcus aureus assessed as effect on mouse body weight at 10 mg/kg, ip administered 1 and 5 hrs postinfection and measured for 7 days; assay type: organism-based; conditions: in vivo, 168 h
# Summary of the method: (§2)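 Lethal peritonitis: female C57BL/6J mice, 6–8 weeks, 18–21 g, infected ip with 2 × 10^7 CFU MRSA in 0.5 ml saline with 5% (w/v) mucin. Treated ip 0.2 mL/mouse at 1 and 5 h post-infection (n = 5/group): 50 mg/kg at 5 mg/mL in 12.5% DMSO vehicle, or 10 mg/kg at 1 mg/mL in 2.5% DMSO/30% propanediol/30% PEG400/37.5% saline; vancomycin in saline, saline control. Checked twice daily for survival and body weight over 7 days.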
# [4] = tested on: Mus musculus; test: Toxicity in C57BL/6J mouse infected with methicillin-resistant Staphylococcus aureus assessed as mouse death at 50 mg/kg, […] measured within 48 hrs; assay type: organism-based; conditions: in vivo, ip
# [5] = tested on: Staphylococcus aureus; test: Antibacterial activity against Staphylococcus aureus ATCC 29213 after 16 hrs by agar dilution method; assay type: functional; conditions: ATCC 29213, 16 h; summary of the method: as §1
# [6] = tested on: Staphylococcus aureus; test: Antibacterial activity against methicillin-sensitive Staphylococcus aureus isolate 2 after 16 hrs by agar dilution method; assay type: functional; conditions: isolate 2, 16 h; summary of the method: as §1
# [7] = tested on: Staphylococcus aureus; test: Antibacterial activity against methicillin-resistant Staphylococcus aureus infected in C57BL/6J mouse assessed as protection against lethal peritonitis by measuring mouse survival at 50 mg/kg, ip administered 1 and 5 hrs postinfection and measured up to 24 hrs post infection; assay type: functional, organism-based; summary of the method: as §2
# [8] = tested on: Staphylococcus aureus; test: Antibacterial activity against methicillin-resistant Staphylococcus aureus infected in C57BL/6J mouse assessed as reduction in bacterial load in blood at 50 mg/kg, ip administered 1 and 5 hrs postinfection and measured at 12 hrs post bacterial infection; assay type: functional, organism-based
# Summary of the method: (§3)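 Female C57BL/6J mice, 6–8 weeks, 18–21 g, infected ip with 2 × 10^7 CFU MRSA in 0.2 ml saline with 5% hog gastric mucin. Dosed ip 50 mg/kg at 1 and 5 h post-infection; test agents at 5 mg/mL in 12.5% DMSO/30% propanediol/30% PEG400/27.5% saline, vancomycin in saline, saline control. At 12 h blood and homogenized kidneys plated on LB agar overnight at 37 °C for CFU; n = 5, mean ± SEM, unpaired two-tailed t-test.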
# [9] = tested on: Staphylococcus aureus; test: Antibacterial activity against methicillin-resistant Staphylococcus aureus isolate 3 after 16 hrs by agar dilution method; assay type: functional; conditions: isolate 3, 16 h; summary of the method: as §1
# [10] = tested on: Staphylococcus aureus; test: Antibacterial activity against methicillin-resistant Staphylococcus aureus isolate 6 after 16 hrs by agar dilution method; assay type: functional; conditions: isolate 6, 16 h; summary of the method: as §1
# [11] = tested on: Staphylococcus aureus; test: Antibacterial activity against methicillin-resistant Staphylococcus aureus infected in C57BL/6J mouse assessed as reduction in bacterial load in kidney at 50 mg/kg, ip administered 1 and 5 hrs postinfection and measured at 12 hrs post bacterial infection; assay type: functional, organism-based; summary of the method: as §3
# [12] = tested on: Staphylococcus aureus; test: Antibacterial activity against methicillin-resistant Staphylococcus aureus isolate 5 after 16 hrs by agar dilution method; assay type: functional; conditions: isolate 5, 16 h; summary of the method: as §1
# [13] = tested on: Staphylococcus aureus; test: Antibacterial activity against methicillin-resistant Staphylococcus aureus after 18 hrs in presence of 10% human serum by resazurin dye-based assay; assay type: functional
# Summary of the method: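 One clinical MRSA strain grown to exponential phase (OD600 = 0.5), diluted to 10^6 CFU/ml in Mueller-Hinton broth; 100 μl compound dilutions mixed with 100 μl bacteria with or without 10% human serum, 18 h at 37 °C. Resazurin (0.66 mM, 50 μl) then added and read visually.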
Compound,MIC [1],MIC [2],Activity [3],Activity [4],MIC [5],MIC [6],Activity [7],Activity [8],MIC [9],MIC [10],Activity [11],MIC [12],MIC [13]
C[C@]12C[C@@]34C=C(c5cc6cccc7ccc8cccc5c8c76)C(=O)[C@@](C)(CCC(=O)Nc5c(O)ccc(C(=O)O)c5O)[C@@H]3[C@H](C[C@H]1C4)O2,2 µg/mL,2 µg/mL,Non-Toxic,Toxic,2 µg/mL,2 µg/mL,inactive,Active,4 µg/mL,2 µg/mL,Active,4 µg/mL,4 µg/mL
CC(=O)NC[C@H]1CN(c2ccc(N3CCOCC3)c(F)c2)C(=O)O1 [LINEZOLID],1 µg/mL,1 µg/mL,–,–,1 µg/mL,1 µg/mL,–,–,1 µg/mL,1 µg/mL,–,1 µg/mL,–
C[C@]12C[C@@]34C=C(c5ccc6ccccc6c5)C(=O)[C@@](C)(CCC(=O)Nc5c(O)ccc(C(=O)O)c5O)[C@@H]3[C@H](C[C@H]1C4)O2,8 µg/mL,8 µg/mL,–,–,8 µg/mL,8 µg/mL,–,–,8 µg/mL,8 µg/mL,–,8 µg/mL,–
CN[C@H](CC(C)C)C(=O)N[C@H]1C(=O)N[C@@H](CC(N)=O)C(=O)N[C@H]2C(=O)N[C@H]3C(=O)N[C@H](C(=O)N[C@H](C(=O)O)c4cc(O)cc(O)c4-c4cc3ccc4O)[C@H](O)c3ccc(c(Cl)c3)Oc3cc2cc(c3O[C@@H]2O[C@H](CO)[C@@H](O)[C@H](O)[C@H]2O[C@H]2C[C@](C)(N)[C@H](O)[C@H](C)O2)Oc2ccc(cc2Cl)[C@H]1O [VANCOMYCIN],–,–,Non-Toxic,–,–,–,–,Active,–,–,Active,–,–
C[C@]12C[C@@]34C=CC(=O)[C@@](C)(CCC(=O)Nc5c(O)ccc(C(=O)O)c5O)[C@@H]3[C@H](C[C@H]1C4)O2,0.5 µg/mL,1 µg/mL,–,–,0.5 µg/mL,0.5 µg/mL,–,Active,0.5 µg/mL,1 µg/mL,Active,1 µg/mL,8 µg/mL
C[C@]12C[C@@]34C=C(c5ccc(-c6ccccc6)cc5)C(=O)[C@@](C)(CCC(=O)Nc5c(O)ccc(C(=O)O)c5O)[C@@H]3[C@H](C[C@H]1C4)O2,8 µg/mL,8 µg/mL,–,–,4 µg/mL,8 µg/mL,–,–,8 µg/mL,8 µg/mL,–,8 µg/mL,–
C[C@]12C[C@@]34C=C(c5cccc(-c6ccccc6)c5)C(=O)[C@@](C)(CCC(=O)Nc5c(O)ccc(C(=O)O)c5O)[C@@H]3[C@H](C[C@H]1C4)O2,8 µg/mL,8 µg/mL,–,–,8 µg/mL,8 µg/mL,–,–,8 µg/mL,8 µg/mL,–,8 µg/mL,–
COc1ccccc1C1=C[C@]23C[C@@H]4C[C@H](O[C@@]4(C)C2)[C@H]3[C@](C)(CCC(=O)Nc2c(O)ccc(C(=O)O)c2O)C1=O,8 µg/mL,16 µg/mL,–,–,8 µg/mL,16 µg/mL,–,–,16 µg/mL,16 µg/mL,–,16 µg/mL,–
C[C@]12C[C@@]34C=C(c5cccc(O)c5)C(=O)[C@@](C)(CCC(=O)Nc5c(O)ccc(C(=O)O)c5O)[C@@H]3[C@H](C[C@H]1C4)O2,32 µg/mL,32 µg/mL,–,–,32 µg/mL,32 µg/mL,–,–,32 µg/mL,32 µg/mL,–,32 µg/mL,–
C[C@]12C[C@@]34C=C(c5ccccc5)C(=O)[C@@](C)(CCC(=O)Nc5c(O)ccc(C(=O)O)c5O)[C@@H]3[C@H](C[C@H]1C4)O2,16 µg/mL,16 µg/mL,–,–,16 µg/mL,16 µg/mL,–,–,16 µg/mL,16 µg/mL,–,16 µg/mL,–
